Experiment [1] concerns Monocyte. The experiment is described as follows: Inhibition of 11-HETE formation in LPS-stimulated human monocytes preincubated for 15 mins before arachidonic acid substrate addition measured after 30 mins by UPLC-MS/MS analysis. Format: functional, cell-based. Summed up:
(§1)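 Fresh human monocytes (adherence-isolated, >85% CD14+; 5 × 10⁶/well) primed with LPS 1 μg/mL for 24 h. Washed, 15 min preincubation, then 2.5 μM A23187 plus 20 μM arachidonic acid for 30 min. Eicosanoids extracted and measured by UPLC-MS/MS, normalized to PGB1 as relative intensities. Two to three independent experiments.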

Experiment [2] deals with Monocyte. Description: Inhibition of thromboxane B2 formation in LPS-stimulated human monocytes preincubated for 15 mins before arachidonic acid substrate addition measured after 30 mins by UPLC-MS/MS analysis. Format: functional, cell-based. The gist of the method: as §1
Experiment [3] addresses T1, Polyunsaturated fatty acid lipoxygenase ALOX15 (Homo sapiens, UniProt P16050).
T1 sequence (P16050 whole entry): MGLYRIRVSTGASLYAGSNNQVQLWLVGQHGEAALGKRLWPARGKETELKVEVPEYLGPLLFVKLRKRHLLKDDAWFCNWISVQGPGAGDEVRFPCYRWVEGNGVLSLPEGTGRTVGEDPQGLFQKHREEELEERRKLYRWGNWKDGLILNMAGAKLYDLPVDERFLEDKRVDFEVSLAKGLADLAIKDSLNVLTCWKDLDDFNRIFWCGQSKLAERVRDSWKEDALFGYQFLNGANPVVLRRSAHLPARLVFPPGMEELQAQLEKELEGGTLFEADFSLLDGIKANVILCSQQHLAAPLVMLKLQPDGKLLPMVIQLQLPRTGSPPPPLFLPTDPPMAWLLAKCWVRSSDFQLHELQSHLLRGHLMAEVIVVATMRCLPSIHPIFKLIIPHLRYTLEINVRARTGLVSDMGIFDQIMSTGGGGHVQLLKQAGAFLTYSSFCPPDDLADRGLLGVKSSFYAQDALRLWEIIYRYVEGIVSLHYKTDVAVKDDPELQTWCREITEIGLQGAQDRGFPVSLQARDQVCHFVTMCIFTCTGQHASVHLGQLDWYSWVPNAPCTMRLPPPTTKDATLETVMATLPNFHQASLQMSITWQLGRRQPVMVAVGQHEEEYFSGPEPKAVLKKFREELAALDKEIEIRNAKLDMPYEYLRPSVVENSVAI
Description: Inhibition of 15-LO-mediated 15-HETE formation in LPS-stimulated human monocytes preincubated for 15 mins before arachidonic acid substrate addition measured after 30 mins by UPLC-MS/MS analysis. Format: cell-based.

Experiment [4] concerns Mus musculus. The experiment is described as follows: Antiinflammatory activity in zymosan-induced peritonitis CD1 mouse model assessed as suppression of LTB4 level at 10 mg/kg, ip administered 30 mins before challenge measured 4 hrs post zymosan challenge relative to control.
Experiment [5] concerns the target T2, Prostaglandin G/H synthase 2 (Homo sapiens, UniProt P35354).
T2 sequence (P35354 whole entry): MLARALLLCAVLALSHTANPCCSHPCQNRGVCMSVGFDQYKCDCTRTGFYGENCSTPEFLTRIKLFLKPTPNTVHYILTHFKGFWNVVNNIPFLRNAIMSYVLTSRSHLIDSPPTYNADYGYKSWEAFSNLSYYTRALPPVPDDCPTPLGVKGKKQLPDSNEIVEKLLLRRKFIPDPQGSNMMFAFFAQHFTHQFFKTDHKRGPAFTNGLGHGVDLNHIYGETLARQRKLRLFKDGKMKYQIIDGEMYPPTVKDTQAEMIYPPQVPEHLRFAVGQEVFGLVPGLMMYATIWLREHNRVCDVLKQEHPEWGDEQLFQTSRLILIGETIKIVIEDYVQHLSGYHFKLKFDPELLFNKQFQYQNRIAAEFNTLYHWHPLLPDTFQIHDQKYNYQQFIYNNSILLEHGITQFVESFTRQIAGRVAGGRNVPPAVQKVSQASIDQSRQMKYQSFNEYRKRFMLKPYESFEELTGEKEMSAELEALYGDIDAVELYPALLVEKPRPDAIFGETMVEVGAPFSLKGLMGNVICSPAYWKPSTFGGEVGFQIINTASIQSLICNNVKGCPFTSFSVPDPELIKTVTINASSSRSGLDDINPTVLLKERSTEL
The experiment is described as follows: Inhibition of COX2-mediated PGF2alpha formation in LPS-stimulated human monocytes preincubated for 15 mins before arachidonic acid substrate addition measured after 30 mins by UPLC-MS/MS analysis. It is filed as cell-based.

Experiment [6] concerns Mus musculus. Description: Antiinflammatory activity in zymosan-induced peritonitis CD1 mouse model assessed as suppression of MPO activity at 10 mg/kg, ip administered 30 mins before challenge measured 4 hrs post zymosan challenge relative to control. It is filed as functional. The settings on record: route intraperitoneal. The gist of the method:
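In male CD-1 mice (n = 5−11 per group), dose was given ip in 2% DMSO/saline 30 min before ip zymosan (2 mg/mL, 0.5 mL). Lavage 4 h later. Pelleted exudate cells disrupted; supernatant mixed with 0.167 mg/mL o-dianisidine and 0.0005% H2O2 in PBS, read kinetically by absorbance. U/mL from human neutrophil MPO calibration; % inhibition vs vehicle.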

Experiment [7] relates to Mus musculus. Description: Antiinflammatory activity in zymosan-induced peritonitis CD1 mouse model assessed as suppression of LTC4 level at 10 mg/kg, ip administered 30 mins before challenge measured 30 mins post zymosan challenge relative to control. Format: functional. The settings on record: route intraperitoneal. The gist of the method:
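Male CD-1 mice (33−39 g, 8−9 weeks; n = 5−11 per group) dosed ip in 0.5 mL 0.9% saline with 2% DMSO 30 min before ip zymosan (0.5 mL of 2 mg/mL in saline). Killed by CO2 30 min after zymosan, peritoneum lavaged with 3 mL cold PBS pH 7.4. Cysteinyl-LTs in exudate supernatant by enzyme immunoassay; % inhibition vs vehicle.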

Each structure is given as a SMILES string.

Usually IC50 stands for the midpoint of a concentration-inhibition curve. Read a high IC50 as weaker potency. For `COc1cc(/C=C/C(=O)CC(=O)/C=C/c2ccc(O)c(OC)c2)ccc1O` [CURCUMIN], the IC50 in experiment [1], in experiment [2] and in experiment [3] was 1200 nM in each case.
Broadly, the inhibition in vivo is how much of the control response was suppressed. As to `COc1cc(/C=C/c2cc(/C=C/c3cc(CC=C(C)C)c(O)c(OC)c3)[nH]n2)cc(CC=C(C)C)c1O`, the results for the inhibition in vivo at 10 mg/kg in experiment [4], in experiment [6] and in experiment [7] were 61%, 39% and 92%, respectively. This compound also gave an IC50 in experiment [5] of more than 10000 nM.

Values taken from ChEMBL document CHEMBL3286393 (J Med Chem, 2014).
